Bioassay records: PubChem, Johns Hopkins Ion Channel Center
Kir21 block: blocks the mouse Kir2.1 inward-rectifier potassium channel | actives 0.85% (n = 310,000) | B-score at 10 µM | HEK293-Kir2.1, FluxOR thallium flux fluorescence; hits give low values;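 active = fluorescence ratio B-score at or below minus 3 SD of library scores, with starting-brightness B-score within 2 SD, cut at about -4.2 in these data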;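 also: channel flux triggered by added potassium and thallium sulfate stimulus; B-score of peak minus minimum fluorescence over baseline after thallium stimulus; more negative B-score means stronger Kir2.1 block with less thallium influx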
Target sequence (P35561 whole entry, looked up): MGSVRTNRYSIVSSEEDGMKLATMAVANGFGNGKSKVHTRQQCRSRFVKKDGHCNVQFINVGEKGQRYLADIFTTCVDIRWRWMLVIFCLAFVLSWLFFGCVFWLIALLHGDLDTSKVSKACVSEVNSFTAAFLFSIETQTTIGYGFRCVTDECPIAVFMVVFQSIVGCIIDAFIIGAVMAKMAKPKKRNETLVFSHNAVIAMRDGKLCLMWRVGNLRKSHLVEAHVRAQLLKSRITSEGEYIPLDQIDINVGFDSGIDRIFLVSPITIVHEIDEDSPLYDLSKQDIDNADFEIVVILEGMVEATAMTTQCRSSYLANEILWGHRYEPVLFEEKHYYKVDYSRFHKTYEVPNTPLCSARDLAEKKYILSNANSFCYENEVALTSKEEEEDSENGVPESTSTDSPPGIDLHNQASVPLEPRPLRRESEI
KCNQ1 act: potentiators or activators of human KCNQ1 potassium channel; P51787; CHO-K1 KCNQ1, thallium flux FluxOR fluorescence; hits give high values; B-score at 10 µM; actives 0.35% (n = 310,000); AID 2648;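 active = fluorescence ratio B-score, a plate-corrected score, at least three library SD, with initial intensity B-score within 5 SD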
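Assay system: CHO-K1 cells stably expressing KCNQ1; Medium: assay buffer with matched DMSO; Also added: K+/Tl+ depolarizing stimulus; Dosing: single dose; Timing: dye 90 min, compound 20 min, room temperature; Measured by: kinetic FluxOR thallium fluorescence, 10-s 1-Hz baseline, 110-s post-stimulus read; Read-out: peak-minus-minimum fluorescence over initial fluorescence, negative-control normalized, B-scored.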
KCNQ1 inh: blocks the human KCNQ1 potassium channel | actives 1.3% (n = 310,000) | P51787 | B-score at 10 µM | CHO-K1 KCNQ1, FluxOR thallium flux fluorescence; hits give high values;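 active = compounds whose thallium flux B-score, printed positive for inhibition, exceeds three library SD while starting fluorescence stays within three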;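 also: channel opened by potassium depolarization with thallium stimulus after 20 min compound exposure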
hERG rescue: shields human hERG channel from block by proarrhythmic agents; Q12809; CHO-hERG, FluxOR thallium flux, dofetilide IC70 present; activation (rescue from dofetilide block), less the hit threshold, % at 10 µM; actives 0.51% (n = 310,000);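 active = activation above the mean of controls blocked by dofetilide plus 5 SD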;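 also: thallium influx through hERG after potassium depolarization seen as dye fluorescence rise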
KCNK9 block: inhibitors of human KCNK9 two-pore domain potassium channel; Q9NPC2; HEK293 KCNK9, FluxOR thallium flux fluorescence; hits give low values; B-score at 10 µM; actives 1.2% (n = 310,000); AID 488922;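 active = ratio B-score over 3 SD below the library mean, with starting fluorescence within 5 SD of its mean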;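 also: negative B-score means less thallium flux so channel inhibition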
KCNK3 inh: human KCNK3 channel inhibition, primary screen | O14649 | CHO-KCNK3 thallium flux, FluxOR fluorescence; hits give low values | B-score at 10 µM | actives 0.84% (n = 340,000);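 active = B-score under library mean minus 4 SD, starting fluorescence ratio at most library mean plus 5 SD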;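 also: more negative B-score means stronger inhibition of thallium flux through KCNK3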
KCNK3 confirm: confirmation of human KCNK3 two-pore domain potassium channel inhibitors | shares compounds with KCNK3 inh | CHO-KCNK3 thallium flux, FluxOR fluorescence; 0% buffer, 100% carvedilol maximal block | ratio percent of control, % at 10 µM | actives 99% (n = 2,400) | AID 651638;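 active = ratio percent of control, averaged over triplicates, above buffer control mean plus 5 SD, cut at about 64% in these data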;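 also: ratio is the fluorescence rise from min to max over baseline after thallium stimulus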
KCNK3 noninduced: activity in cells without induced KCNK3 expression. shares compounds with KCNK3 inh. non-induced KCNK3 parental cells, FluxOR thallium flux; hits give low values. thallium flux ratio (lower = more inhibition) at 10 µM. actives 40% (n = 2,400);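 active = thallium flux ratio, averaged over three wells, more than 5 SD below the buffer control mean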;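 also: host cells are CHO cells without KCNK3 induction; ratio is peak minus trough fluorescence over baseline then normalized to buffer controls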
* hit, by the source's call; i = inactive; . = no result shown. The list is not random: actives were taken first. Their share in the collection is about 3.7%.

SMILES | Kir21 block | KCNQ1 act | KCNQ1 inh | hERG rescue | KCNK9 block | KCNK3 inh | KCNK3 confirm | KCNK3 noninduced
COc1cc2ccccc2cc1C(=O)Nc1nccs1 | -0.26 | i | i | -13 | i | -9.6* | 94* | i
COc1ccc(CN(C)Cc2nc(Cc3cccc(F)c3)no2)c2cccnc12 | -1.6 | i | i | -27 | i | i | . | .
C(=Cc1c[nH]c2ccccc12)c1nccc2ccccc12 | . | . | . | . | . | -14* | 167* | 0.044*
Cc1cc(O)c(C(C)C)cc1C1(c2cc(C(C)C)c(O)cc2C)OC(=O)c2ccccc21 | -3.1 | i | i | -1 | i | -9.1* | 120* | 0.15*
Cc1cc(C)cc(NS(=O)(=O)CCCS(=O)(=O)Nc2cc(C)cc(C)c2)c1 | . | . | . | . | . | i | . | .
O=C(CSc1nc(Nc2ccccc2)nc(N2CCOCC2)n1)Nc1cccc([N+](=O)[O-])c1 | 1.1 | i | i | -10 | i | -11* | 110* | 0.15*
O=C1C(Cc2ccccc2)Nc2ncnc(N3CCN(c4ccccc4)CC3)c2N1Cc1ccc(Br)cc1 (stereo not drawn) | . | . | . | . | . | i | . | .
Cc1cccc(NS(=O)(=O)c2cc(C(=O)NCCC3=CCCCC3)ccc2Cl)c1 | 0.04 | i | i | -6 | i | -12* | 118* | 0.15*
Cc1cc2oc(=O)cc(CN(C)Cc3ccccc3Cl)c2cc1C | 1.3 | i | 6* | -9 | i | -10* | 57* | i
c1csc(-c2nc(N3CCOCC3)c3ccccc3n2)c1 | -0.15 | i | i | -6 | i | i | . | .
O=C(CSc1ccccc1)N1CCc2ccccc21 | 0.62 | i | i | -7 | i | i | . | .
CC(C)[C@H](NC(=O)[C@H](Cc1ccccc1)n1c(=O)[nH]c2ccccc2c1=O)C(=O)N1CCC[C@H]1C(=O)O | -1.2 | i | i | -4 | i | i | . | .
O=C(CCC1CCCCC1)NCc1ccccn1 | -1.2 | i | i | -11 | i | i | . | .
CCN(CC)S(=O)(=O)c1cc(NC(=O)C(=O)c2c(-c3ccccc3)cc3ccccn23)ccc1C | -0.03 | i | i | -9 | i | -10* | 105* | i
CN(C(=O)COC(=O)c1ccc(Br)c([N+](=O)[O-])c1)c1c(N)n(Cc2ccccc2)c(=O)[nH]c1=O | 0.4 | i | i | -9 | i | i | . | .
COc1ccc(NC2=C(C(C)=O)C(c3ccc(OC)cc3)C(C(C)=O)C(C)(O)C2)cc1 (stereo not drawn) | 1.2 | i | i | -6 | i | -9.1* | 68* | i
COC(=O)c1sc(C(C)(C)C)cc1CS(=O)(=O)c1ccc(Cl)cc1 | -2.5 | i | i | -3 | i | i | . | .
COc1cccc(NC(=O)c2cc3ccccc3o/c2=N\O)c1 | -3.5 | i | i | -23 | i | -8.7* | 125* | 0.13*
O=C1/C(=C\c2ccc(O)cc2)SC(=S)N1/N=C/c1ccc(O)cc1 | -0.45 | i | 7* | -17 | i | -8.8* | 109* | 0.15*
Cc1ccc(C(=O)CSc2cc(C)nc(SCC(=O)c3ccccc3)n2)cc1 | -0.44 | i | i | -8 | i | -9* | 112* | i
COc1cccc(/C=C/C(=O)OCC(=O)N2CCCC2)c1OC | . | . | . | . | . | i | . | .
Cc1cc(N2CCCC2)c(F)cc1/C=C\[N+](=O)[O-] | -7.7* | i | i | -36 | i | -10* | 128* | 0.099*
O=C1c2ccccc2C(O)N1Cc1ccco1 (stereo not drawn) | -0.89 | i | i | -7 | i | i | . | .
CC(=O)N1CCN(c2ccccc2NC(=O)COc2ccccc2C)CC1 | -0.82 | i | i | -5 | i | i | . | .
